Measured values taken from ChEMBL document CHEMBL1146655, “Novel thrombin inhibitors incorporating weakly basic heterobicyclic P1-arginine mimetics: optimization via modification of P1 and P3 moieties” (Bioorg Med Chem Lett, 2004).

Experiments:
[1] = Dissociation constant was evaluated; format: physicochemical
Prothrombin = Prothrombin (Homo sapiens, UniProt P00734); assay: In vitro inhibition of human thrombin.
Coagulation factor X = Coagulation factor X (Homo sapiens, UniProt P00742); assay: In vitro inhibition of Coagulation factor Xa.
Method in brief: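 Amidolytic assay with a chromogenic substrate for factor Xa. Ki was derived by the Cheng–Prusoff relation from IC50 values, or from velocity equations with and without inhibitor using the substrate Km.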

[2] = Selectivity for inhibition of thrombin over trypsin.
Method in brief: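 Ratio Ki(trypsin)/Ki(thrombin). Both Ki values came from chromogenic-substrate amidolytic assays, each derived by Cheng–Prusoff from IC50 or from velocity equations with and without inhibitor using the relevant Km.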

Serine protease 1 = biological target: T1, Serine protease 1 (Bos taurus, UniProt P00760); assay: In vitro inhibition of bovine trypsin.
T1 sequence (P00760 whole entry): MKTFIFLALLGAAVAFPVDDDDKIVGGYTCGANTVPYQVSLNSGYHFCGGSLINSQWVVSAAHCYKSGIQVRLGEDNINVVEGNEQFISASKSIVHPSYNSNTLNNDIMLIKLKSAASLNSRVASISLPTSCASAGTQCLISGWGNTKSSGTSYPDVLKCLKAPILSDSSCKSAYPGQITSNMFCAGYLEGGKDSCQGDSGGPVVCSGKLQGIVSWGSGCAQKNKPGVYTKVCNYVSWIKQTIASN
Method in brief: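 Amidolytic assay of thrombin, trypsin and factor Xa activity with chromogenic substrates. Ki was derived by the Cheng–Prusoff relation from IC50, or from reaction velocity equations with and without inhibitor using the substrate Km. Thrombin-over-trypsin selectivity was taken as the ratio Ki(trypsin)/Ki(thrombin).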

[3] = Concentration required to double the activated partial thromboplastin time in human plasma; format: functional
[4] = Concentration required to double the thrombin time in human plasma; format: functional
[5] = Concentration required to double the prothrombin time in human plasma; format: functional

Sequence of Coagulation factor X (P00742 41-179 limits assumed): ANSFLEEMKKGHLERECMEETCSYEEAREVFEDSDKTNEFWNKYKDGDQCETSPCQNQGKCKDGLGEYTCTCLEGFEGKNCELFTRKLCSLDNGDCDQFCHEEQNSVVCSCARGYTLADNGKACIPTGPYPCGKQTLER
Sequence of Coagulation factor X (P00742 235-488 limits assumed): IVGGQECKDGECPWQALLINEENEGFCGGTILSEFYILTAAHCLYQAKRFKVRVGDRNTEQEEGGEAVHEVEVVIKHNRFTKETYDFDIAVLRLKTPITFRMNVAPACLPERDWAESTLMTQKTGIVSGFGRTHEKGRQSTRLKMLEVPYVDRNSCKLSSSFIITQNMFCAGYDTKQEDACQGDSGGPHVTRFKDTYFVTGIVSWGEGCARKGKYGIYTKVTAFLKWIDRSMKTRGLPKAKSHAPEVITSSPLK

CCCS(=O)(=O)Nc1ccc(C)n(CC(=O)NCC2CCc3nc(N)sc3C2)c1=O (stereo not given)
pKa [1]: 6.5
Ki (Prothrombin): 3800 nM

CCCS(=O)(=O)Nc1ccc(C)n(CC(=O)NC2CCc3nc(N)sc3C2)c1=O (stereo not given)
pKa [1]: 6.1
Ki (Coagulation factor X): 200 µM
Selectivity [2]: 28
Ki (Prothrombin): 2300 nM
Ki (Serine protease 1): 64.3 µM

Cc1ccc(NS(=O)(=O)Cc2ccccc2)c(=O)n1CC(=O)NC1CCc2c(sc(=N)n2N)C1 (stereo not given)
pKa [1]: 3.17
Ki (Coagulation factor X): > 200 µM
2x APTT [3]: 2.4 µM
Selectivity [2]: 65
Ki (Prothrombin): 42 nM
Ki (Serine protease 1): 2.71 µM

Cc1ccc(NS(=O)(=O)Cc2cccc(C(F)(F)F)c2)c(=O)n1CC(=O)NCC1CCc2n[nH]cc2C1 (stereo not given)
pKa [1]: 4
Ki (Coagulation factor X): 252 µM
2x APTT [3]: 447 µM
TT [4]: 36.6 µM
PT [5]: 293 µM
Selectivity [2]: 757
Ki (Prothrombin): 562 nM
Ki (Serine protease 1): 425 µM

Cc1ccc(NS(=O)(=O)Cc2ccccc2)c(=O)n1CC(=O)NC1CCc2nc(N)sc2C1 (stereo not given)
Ki (Coagulation factor X): 92 µM
2x APTT [3]: 36.5 µM
TT [4]: 6.6 µM
PT [5]: 41.4 µM
Selectivity [2]: 2170
Ki (Prothrombin): 120 nM

Cc1ccc(NS(=O)(=O)Cc2ccccc2)c(=O)n1CC(=O)N[C@@H]1CCc2nc(N)sc2C1
pKa [1]: 6.1
Ki (Coagulation factor X): 225 µM
2x APTT [3]: 9.52 µM
Selectivity [2]: 3700
Ki (Prothrombin): 71 nM
Ki (Serine protease 1): 263 µM

Cc1ccc(NS(=O)(=O)Cc2ccc(F)cc2Cl)c(=O)n1CC(=O)NC1CCc2nc(N)sc2C1 (stereo not given)
pKa [1]: 6.1
Ki (Coagulation factor X): 69 µM
2x APTT [3]: 94 µM
TT [4]: 93.8 µM
Ki (Prothrombin): 157 nM
Ki (Serine protease 1): 1920 µM

Cc1ccc(NS(=O)(=O)Cc2ccccc2)c(=O)n1CC(=O)NCC1CCc2n[nH]cc2C1 (stereo not given)
2x APTT [3]: 20.5 µM
TT [4]: 5.2 µM
PT [5]: 30.6 µM
Selectivity [2]: > 2940
Ki (Serine protease 1): > 500 µM

Cc1ccc(CS(=O)(=O)Nc2ccc(C)n(CC(=O)NC3CCc4nc(N)sc4C3)c2=O)cc1 (stereo not given)
pKa [1]: 6.1
Ki (Coagulation factor X): 80 µM
2x APTT [3]: 31.3 µM
TT [4]: 12 µM
PT [5]: 56 µM
Selectivity [2]: 2460
Ki (Prothrombin): 100 nM
Ki (Serine protease 1): 246 µM

Cc1ccc(CS(=O)(=O)Nc2ccc(C)n(CC(=O)NCC3CCc4n[nH]cc4C3)c2=O)cc1 (stereo not given)
pKa [1]: 4
Ki (Coagulation factor X): 228 µM
2x APTT [3]: 18.8 µM
TT [4]: 3.4 µM
PT [5]: 26.8 µM
Selectivity [2]: > 2900
Ki (Prothrombin): 102 nM
Ki (Serine protease 1): > 300 µM

Cc1ccc(NS(=O)(=O)Cc2ccc(F)cc2)c(=O)n1CC(=O)NC1CCc2c(sc(=N)n2N)C1 (stereo not given)
pKa [1]: 3.17
Ki (Coagulation factor X): 131 µM
2x APTT [3]: 22.6 µM
Selectivity [2]: 201
Ki (Prothrombin): 22 nM
Ki (Serine protease 1): 8.06 µM

Cc1ccc(NS(=O)(=O)Cc2ccc(F)cc2)c(=O)n1CC(=O)N[C@H]1CCc2nc(N)sc2C1
pKa [1]: 6.1
Ki (Coagulation factor X): 176 µM
Selectivity [2]: > 123
Ki (Serine protease 1): > 700 µM

Cc1ccc(NS(=O)(=O)Cc2ccc(F)cc2)c(=O)n1CC(=O)N[C@@H]1CCc2nc(N)sc2C1
pKa [1]: 6.1
Ki (Coagulation factor X): > 500 µM
2x APTT [3]: 20.1 µM
Selectivity [2]: > 9090
Ki (Prothrombin): 77 nM
Ki (Serine protease 1): > 700 µM

Cc1ccc(NS(=O)(=O)Cc2ccccc2)c(=O)n1CC(=O)N[C@H]1CCc2nc(N)sc2C1
pKa [1]: 6.1
Ki (Coagulation factor X): 371 µM
Selectivity [2]: 253
Ki (Prothrombin): 1160 nM

Cc1ccc(NS(=O)(=O)Cc2ccc(F)cc2Cl)c(=O)n1CC(=O)NCC1CCc2n[nH]cc2C1 (stereo not given)
pKa [1]: 4
Ki (Coagulation factor X): 75 µM
2x APTT [3]: 50 µM
TT [4]: 10.8 µM
PT [5]: 120 µM
Selectivity [2]: > 1910
Ki (Prothrombin): 157 nM
Ki (Serine protease 1): > 300 µM

Cc1ccc(NS(=O)(=O)Cc2ccc(F)cc2)c(=O)n1CC(=O)NCC1CCc2n[nH]cc2C1 (stereo not given)
pKa [1]: 4
Ki (Coagulation factor X): 314 µM
2x APTT [3]: 15.8 µM
TT [4]: 3.9 µM
PT [5]: 34 µM
Selectivity [2]: 1720
Ki (Prothrombin): 149 nM
Ki (Serine protease 1): 258 µM

Cc1ccc(NS(=O)(=O)Cc2ccc(F)cc2)c(=O)n1CC(=O)NC1CCc2nc(N)sc2C1 (stereo not given)
pKa [1]: 6.1
Ki (Coagulation factor X): > 300 µM
2x APTT [3]: 28.7 µM
TT [4]: 5.1 µM
PT [5]: 57.7 µM
Selectivity [2]: > 8000
Ki (Prothrombin): 100 nM
Ki (Serine protease 1): > 800 µM

CCCCS(=O)(=O)Nc1ccc(C)n(CC(=O)NC2CCc3nc(N)sc3C2)c1=O (stereo not given)
pKa [1]: 6.1
Ki (Coagulation factor X): 179 µM
Selectivity [2]: 38
Ki (Prothrombin): 1340 nM

Cc1ccc(NS(=O)(=O)Cc2cccc(C(F)(F)F)c2)c(=O)n1CC(=O)NC1CCc2nc(N)sc2C1 (stereo not given)
pKa [1]: 6.1
Ki (Coagulation factor X): 81 µM
2x APTT [3]: 428 µM
TT [4]: 125 µM
PT [5]: 435 µM
Selectivity [2]: > 300
Ki (Serine protease 1): > 200 µM
